Experimental data reported in ChEMBL document CHEMBL5058577, “EUbOPEN Chemogenomics Library 2 (Multiplex)” (2022).

Tested on: Fibroblast
Experiment: Multiplex assay against human fibroblast
Format: toxicity, cell-based
Outline: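 Compound was added to live cells that had been stained at seeding with Hoechst33342, BioTracker Green Microtubule Cytoskeleton Dye, MitoTracker Red and Annexin V Alexa Fluor 680, and imaging followed on a CQ1 microscope at 37°C and 5% CO2. CellPathfinder machine-learning gating divided cells into Hoechst high-intensity objects or normal cells, normal cells into healthy, pyknosed or fragmented nuclei, and pyknosed cells into mitotic or apoptotic. Tubulin, mitochondrial-mass and membrane-permeability phenotypes are per cents of healthy-nucleus cells.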

[1] = 12 h, 1 µM, compound concentration 1 uM, replicate 1
[2] = 12 h, 1 µM, compound concentration 1 uM, replicate 2
[3] = 12 h, 10 µM, compound concentration 10 uM, replicate 1
[4] = 12 h, 10 µM, compound concentration 10 uM, replicate 2
[5] = 24 h, 1 µM, compound concentration 1 uM, replicate 1
[6] = 24 h, 1 µM, compound concentration 1 uM, replicate 2
[7] = 24 h, 10 µM, compound concentration 10 uM, replicate 1
[8] = 24 h, 10 µM, compound concentration 10 uM, replicate 2
[9] = 48 h, 1 µM, compound concentration 1 uM, replicate 1
[10] = 48 h, 1 µM, compound concentration 1 uM, replicate 2
[11] = 48 h, 10 µM, compound concentration 10 uM, replicate 1
[12] = 48 h, 10 µM, compound concentration 10 uM, replicate 2

Cl.Clc1ccc2nsnc2c1NC1=NCCN1 [TIZANIDINE HYDROCHLORIDE]
Population Apoptotic (%) [1]: 38%
Population Fragmented Nuclei (%) [1]: 10%
Population Healthy Nuclei (%) [1]: 72%
Population Hoechst High Intensity Objects (%) [1]: 3%
Population Membrane Permeable-Phenotype (%) [1]: 0%
Population Mitochondria Different-Phenotype (%) [1]: 4%
Population Mitotic Cells (%) [1]: 61%
Population Normal (%) [1]: 96%
Population Pyknosed Nuclei (%) [1]: 17%
Population Tubulin-Different-Phenotype (%) [1]: 21%
Total Cell Count [1]: 155
Population Apoptotic (%) [2]: 33%
Population Fragmented Nuclei (%) [2]: 24%
Population Healthy Nuclei (%) [2]: 49%
Population Hoechst High Intensity Objects (%) [2]: 4%
Population Membrane Permeable-Phenotype (%) [2]: 5%
Population Mitochondria Different-Phenotype (%) [2]: 5%
Population Mitotic Cells (%) [2]: 66%
Population Normal (%) [2]: 95%
Population Pyknosed Nuclei (%) [2]: 25%
Population Tubulin-Different-Phenotype (%) [2]: 50%
Total Cell Count [2]: 182
Population Apoptotic (%) [3]: 36%
Population Fragmented Nuclei (%) [3]: 18%
Population Healthy Nuclei (%) [3]: 60%
Population Hoechst High Intensity Objects (%) [3]: 4%
Population Membrane Permeable-Phenotype (%) [3]: 0%
Population Mitochondria Different-Phenotype (%) [3]: 8%
Population Mitotic Cells (%) [3]: 64%
Population Normal (%) [3]: 95%
Population Pyknosed Nuclei (%) [3]: 20%
Population Tubulin-Different-Phenotype (%) [3]: 29%
Total Cell Count [3]: 129
Population Apoptotic (%) [4]: 21%
Population Fragmented Nuclei (%) [4]: 24%
Population Healthy Nuclei (%) [4]: 45%
Population Membrane Permeable-Phenotype (%) [4]: 7%
Population Mitochondria Different-Phenotype (%) [4]: 7%
Population Mitotic Cells (%) [4]: 78%
Population Pyknosed Nuclei (%) [4]: 29%
Population Tubulin-Different-Phenotype (%) [4]: 33%
Total Cell Count [4]: 143
Population Apoptotic (%) [5]: 52%
Population Fragmented Nuclei (%) [5]: 6%
Population Healthy Nuclei (%) [5]: 76%
Population Hoechst High Intensity Objects (%) [5]: 2%
Population Membrane Permeable-Phenotype (%) [5]: 0%
Population Mitochondria Different-Phenotype (%) [5]: 0%
Population Mitotic Cells (%) [5]: 47%
Population Normal (%) [5]: 97%
Population Pyknosed Nuclei (%) [5]: 16%
Population Tubulin-Different-Phenotype (%) [5]: 16%
Total Cell Count [5]: 146
Population Apoptotic (%) [6]: 42%
Population Fragmented Nuclei (%) [6]: 26%
Population Healthy Nuclei (%) [6]: 49%
Population Hoechst High Intensity Objects (%) [6]: 4%
Population Membrane Permeable-Phenotype (%) [6]: 9%
Population Mitochondria Different-Phenotype (%) [6]: 4%
Population Mitotic Cells (%) [6]: 57%
Population Normal (%) [6]: 95%
Population Pyknosed Nuclei (%) [6]: 24%
Population Tubulin-Different-Phenotype (%) [6]: 50%
Total Cell Count [6]: 182
Population Apoptotic (%) [7]: 45%
Population Fragmented Nuclei (%) [7]: 19%
Population Healthy Nuclei (%) [7]: 60%
Population Hoechst High Intensity Objects (%) [7]: 1%
Population Membrane Permeable-Phenotype (%) [7]: 0%
Population Mitochondria Different-Phenotype (%) [7]: 5%
Population Mitotic Cells (%) [7]: 54%
Population Normal (%) [7]: 98%
Population Pyknosed Nuclei (%) [7]: 20%
Population Tubulin-Different-Phenotype (%) [7]: 20%
Total Cell Count [7]: 122
Population Apoptotic (%) [8]: 47%
Population Healthy Nuclei (%) [8]: 48%
Population Hoechst High Intensity Objects (%) [8]: 2%
Population Membrane Permeable-Phenotype (%) [8]: 9%
Population Mitochondria Different-Phenotype (%) [8]: 6%
Population Mitotic Cells (%) [8]: 52%
Population Normal (%) [8]: 97%
Population Pyknosed Nuclei (%) [8]: 32%
Population Tubulin-Different-Phenotype (%) [8]: 34%
Total Cell Count [8]: 135
Population Apoptotic (%) [9]: 47%
Population Fragmented Nuclei (%) [9]: 17%
Population Healthy Nuclei (%) [9]: 71%
Population Hoechst High Intensity Objects (%) [9]: 2%
Population Membrane Permeable-Phenotype (%) [9]: 2%
Population Mitochondria Different-Phenotype (%) [9]: 1%
Population Mitotic Cells (%) [9]: 52%
Population Normal (%) [9]: 97%
Population Pyknosed Nuclei (%) [9]: 10%
Population Tubulin-Different-Phenotype (%) [9]: 19%
Total Cell Count [9]: 167
Population Apoptotic (%) [10]: 55%
Population Fragmented Nuclei (%) [10]: 29%
Population Healthy Nuclei (%) [10]: 47%
Population Hoechst High Intensity Objects (%) [10]: 6%
Population Membrane Permeable-Phenotype (%) [10]: 6%
Population Mitochondria Different-Phenotype (%) [10]: 8%
Population Mitotic Cells (%) [10]: 44%
Population Normal (%) [10]: 93%
Population Pyknosed Nuclei (%) [10]: 23%
Population Tubulin-Different-Phenotype (%) [10]: 56%
Total Cell Count [10]: 166
Population Apoptotic (%) [11]: 69%
Population Fragmented Nuclei (%) [11]: 26%
Population Healthy Nuclei (%) [11]: 56%
Population Hoechst High Intensity Objects (%) [11]: 2%
Population Membrane Permeable-Phenotype (%) [11]: 0%
Population Mitochondria Different-Phenotype (%) [11]: 5%
Population Mitotic Cells (%) [11]: 30%
Population Normal (%) [11]: 97%
Population Pyknosed Nuclei (%) [11]: 17%
Population Tubulin-Different-Phenotype (%) [11]: 26%
Total Cell Count [11]: 133
Population Apoptotic (%) [12]: 63%
Population Fragmented Nuclei (%) [12]: 35%
Population Healthy Nuclei (%) [12]: 42%
Population Membrane Permeable-Phenotype (%) [12]: 6%
Population Mitochondria Different-Phenotype (%) [12]: 11%
Population Mitotic Cells (%) [12]: 36%
Population Pyknosed Nuclei (%) [12]: 21%
Population Tubulin-Different-Phenotype (%) [12]: 44%
Total Cell Count [12]: 141
